Reference: ChEMBL document CHEMBL2331390, “Telomere shortening and cell senescence induced by perylene derivatives in A549 human lung cancer cells” (Bioorg Med Chem, 2013)
Calls of active or inactive are those of the source. The rule behind the calls is not given here.

Key:
Homo sapiens [1] = species: Homo sapiens; test: Binding affinity to human telomeric 5'-AGATAGTTAGGGTTAGGGTTAGGGTTAGGGTT-3' DNA assessed as induction of intramoleculsr G-quadruplex formation after 10 hrs by PAGE analysis
Procedure, shortened: (§1)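 FAM-labeled G-rich strand (2 µM) and complementary C-rich strand (2 µM) with compound in 10 mM Tris-HCl pH 7.4, 100 mM KCl. Heated to 95 °C for 5 min, slowly cooled to 55 °C, held 10 h, then cooled to 4 °C. Duplex vs G-quadruplex resolved on 16% native PAGE with 50 mM KCl (4 °C, 350 V, 10 h) and fluorescence-imaged.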

Homo sapiens [2] = species: Homo sapiens; test: Binding affinity to human TERT2 5'-GGGGGCTGGGCCGGGGACCCGGGAGGGGTCGGGACGGGGCGGGG-3' DNA assessed as induction of intermolecular G-quadruplex formation at 8 to 32 uM after 10 hrs by PAGE analysis; procedure, shortened: as §1
A549 [3] = test: Binding affinity to human TERT promoter DNA sequence in human A549 cells assessed as telomere restriction fragment length at 0.4 uM after 6 days by TeloTAGGG-based chemiluminescence assay (reference value: 3.4 kb); assay type: cell-based
Procedure, shortened: (§2)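 Genomic DNA from A549 cells kept long-term with 0.4 or 0.8 μM compound (medium changed every 3 days, replated every 6 days). DNA isolated with DNAzol. 2 µg digested with RsaI/HinfI, run on 0.8% agarose, Southern-blotted, hybridized with DIG-labeled telomeric probe, anti-DIG alkaline phosphatase, chemiluminescence. Mean TRF = Σ(ODi)/Σ(ODi/Li).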

A549 [4] = test: Antiproliferative activity against human A549 cells assessed as decrease in population doubling at 0.8 uM after 78 days relative to control; assay type: functional; set-up: scale not given: the % may be the effect or the level left
Procedure, shortened: (§3)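 A549 cells (1.5×10^5) seeded in RPMI 1640 + 10% FBS with 0.4 or 0.8 μM perylene or medium only. Medium changed every 3 days. Every 6 days, at confluence, cells were trypsinized, counted by hemocytometer and replated at 1.5×10^5. Population doublings n = (log Pn − log P0)/log 2, cumulated against time. Three independent experiments.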

A549 [5] = test: Cytotoxicity against human A549 cells assessed as colony formation at 0.4 uM incubated for 78 days followed by subculturing in compound-free medium measured after 14 days by crystal violet staining method relative to control; assay type: functional
Procedure, shortened: (§4)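 A549 cells from the long-term culture (0.4 or 0.8 μM, medium changed every 3 days, replated every 6 days) were collected on the stated day. 2×10^3 cells seeded per 10-cm dish, fed every 4-5 days. Colonies stained with crystal violet after 14 days and counted; expressed as % of control. Controls under 25 colonies excluded. Three independent experiments.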

A549 [6] = test: Cytotoxicity against human A549 cells assessed as colony formation at 0.8 uM incubated for 6 days followed by subculturing in compound-free medium measured after 14 days by crystal violet staining method relative to control; assay type: functional; procedure, shortened: as §4
A549 [7] = test: Cytotoxicity against human A549 cells assessed as colony formation at 0.8 uM incubated for 78 days followed by subculturing in compound-free medium measured after 14 days by crystal violet staining method relative to control; assay type: functional; procedure, shortened: as §4
A549 [8] = test: Binding affinity to human TERT promoter DNA sequence in human A549 cells assessed as inhibition of telomerase-mediated MTS primer extension after 24 hrs by fluorescence-based TRAP assay; assay type: cell-based
Procedure, shortened: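 A549 cells exposed to compound for 24 h, lysed in CHAPS buffer, protein measured by Bradford. 6 µg lysate protein used as telomerase source in fluorescent TRAP with MTS primer (no G-quadruplex motif), with no phenol-chloroform step. FAM-primer PCR, native PAGE, fluorescence quantified. Mean ± SD of three experiments.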

A549 [9] = test: Antiproliferative activity against human A549 cells assessed as decrease in cell viability at 0.8 uM after 78 days relative to control; assay type: functional, cell-based; procedure, shortened: as §3
A549 [10] = test: Binding affinity to human TERT promoter DNA sequence in human A549 cells assessed as telomere restriction fragment length at 0.4 uM after 78 days by TeloTAGGG-based chemiluminescence assay (reference value: 3.4 kb); assay type: cell-based; procedure, shortened: as §2
A549 [11] = test: Binding affinity to human TERT promoter DNA sequence in human A549 cells assessed as telomere restriction fragment length at 0.4 uM after 30 days by TeloTAGGG-based chemiluminescence assay (reference value: 3.3 kb); assay type: cell-based; procedure, shortened: as §2
A549 [12] = test: Binding affinity to human TERT promoter DNA sequence in human A549 cells assessed as telomere restriction fragment length at 0.8 uM after 30 days by TeloTAGGG-based chemiluminescence assay (reference value: 3.3 kb); assay type: cell-based; procedure, shortened: as §2
A549 [13] = test: Binding affinity to human TERT promoter DNA sequence in human A549 cells assessed as decrease in TERT mRNA expression at 6 uM after 24 hrs by semi-quantitative PCR analysis relative to control; assay type: cell-based; set-up: scale not given: the % may be the effect or the level left
Procedure, shortened: (§5)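 A549 cells (3.0×10^5) grown 24 h in RPMI 1640 + 10% FBS at 37 °C, 5% CO2, then exposed to compound for 24 h. Total RNA by Trizol, reverse transcribed, hTERT amplified with specific primers. Semi-quantitative and real-time SYBR Green PCR (45 cycles), standard-curve method, normalized to GAPDH. Three independent experiments.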

A549 [14] = test: Cytotoxicity against human A549 cells assessed as colony formation at 0.4 uM incubated for 6 days followed by subculturing in compound-free medium measured after 14 days by crystal violet staining method relative to control; assay type: functional; procedure, shortened: as §4
A549 [15] = test: Cytotoxicity against human A549 cells assessed as reduction in colony formation incubated for 30 days followed by subculturing in compound-free medium measured after 14 days by crystal violet staining method; assay type: functional, cell-based; procedure, shortened: as §4
A549 [16] = test: Induction of senescence in human A549 cells assessed as increase in beta-galactosidase activity at 0.4 to 0.8 uM incubated for 78 days followed by subculturing on compound-free medium measured after 48 hrs by fluorescence microscopic analysis; assay type: functional, cell-based
Procedure, shortened: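 A549 cells from the long-term treatment replated and grown 48 h. Fixed in 2% formaldehyde/0.2% glutaraldehyde for 5 min at RT. Stained overnight with 1 mg/ml X-gal in pH 6 citrate/phosphate buffer with 5 mM ferro/ferricyanide, 150 mM NaCl, 2 mM MgCl2. Enlarged blue cells scored by microscopy.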

A549 [17] = test: Cytotoxicity against human A549 cells assessed as colony formation at 0.8 uM incubated for 30 days followed by subculturing in compound-free medium measured after 14 days by crystal violet staining method relative to control; assay type: functional; procedure, shortened: as §4
[18] = Binding affinity to TSG4 primer DNA (unknown origin) assessed as inhibition of telomerase-mediated extension of primer […] by fluorescence-based TRAP assay
Procedure, shortened: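 Cell-free TRAP. Compound preincubated with TSG4 primer in telomerase buffer (20 mM Tris-HCl pH 7.4, 1.5 mM MgCl2, 63 mM KCl, 1 mM EGTA, 200 µM dNTPs) at 37 °C for 2 h. Crude telomerase (50 ng) from telomerase-transfected HEK293T added, 30 °C for 30 min. Compound removed by phenol-chloroform, products ethanol-precipitated, PCR with FAM-tagged primer, 8% native PAGE, phosphoimaging. IC50 ± SD from three experiments.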

A549 [19] = test: Binding affinity to human TERT promoter DNA sequence in human A549 cells assessed as decrease in TERT mRNA expression after 24 hrs by semi-quantitative PCR analysis; assay type: cell-based; procedure, shortened: as §5
A549 [20] = test: Binding affinity to human TERT promoter DNA sequence in human A549 cells assessed as telomere restriction fragment length at 0.8 uM after 6 days by TeloTAGGG-based chemiluminescence assay (reference value: 3.4 kb); assay type: cell-based; procedure, shortened: as §2
Homo sapiens [21] = species: Homo sapiens; test: Binding affinity to human TERT1 5'-AAGGGGAGGGGCTGGGAGGGCCCGGA-3' DNA assessed as induction of intramoleculsr G-quadruplex formation after 10 hrs by PAGE analysis; procedure, shortened: as §1
A549 [22] = test: Antiproliferative activity against human A549 cells assessed as decrease in population doubling at 0.4 uM after 78 days; assay type: functional, cell-based; procedure, shortened: as §3
A549 [23] = test: Binding affinity to human TERT promoter DNA sequence in human A549 cells assessed as telomere restriction fragment length at 0.8 uM after 78 days by TeloTAGGG-based chemiluminescence assay (reference value: 3.4 kb); assay type: cell-based; procedure, shortened: as §2
A549 [24] = test: Cytotoxicity against human A549 cells assessed as colony formation at 0.4 uM incubated for 30 days followed by subculturing in compound-free medium measured after 14 days by crystal violet staining method relative to control; assay type: functional; procedure, shortened: as §4

In the case of `O=C1c2ccc3c4ccc5c6c(ccc(c7ccc(c2c37)C(=O)N1CCN1CCCCC1)c64)C(=O)N(CCN1CCCCC1)C5=O`, the Activity (Homo sapiens [1]) is reported as “Dose-dependent effect”, the Activity (Homo sapiens [2]) is reported as “Active” and the Activity (A549 [3]) is reported as 3.6 kilobase. It also gave an Activity (A549 [4]) of 20%, an Activity (A549 [5]) of 78% and an Activity (A549 [6]) of 93%. For the same compound, the Activity (A549 [7]) was 66%, the Activity (A549 [8]) was “Dose-dependent effect” and the Activity (A549 [9]) was “inactive”. For the same compound, the Activity (A549 [10]) was 3 kilobase, the Activity (A549 [11]) was 3.3 kilobase and the Activity (A549 [12]) was 3.1 kilobase. The Activity (A549 [13]) was 68%, the Activity (A549 [14]) was 95% and the Activity (A549 [15]) was “Dose-dependent effect”. For the same compound, the Activity (A549 [16]) was “inactive”, the Activity (A549 [17]) was 89% and the IC50 [18] was 1400 nM. The inhibition [18] was “Dose-dependent effect”, the Activity (A549 [19]) was “Dose-dependent effect” and the Activity (A549 [20]) was 3.5 kilobase. The Activity (Homo sapiens [21]) was “Dose-dependent effect”, the Activity (A549 [22]) was “inactive” and the Activity (A549 [23]) was 2.7 kilobase. It also gave an Activity (A549 [24]) of 96%.
